The values that follow come from ChEMBL document CHEMBL4406893 (Bioorg Med Chem Lett, 2019).

Converted amounts (≈) assume the structure as drawn. A value given as a limit tells only on which side of the number the result lay.

In data set [1] the test system is Human immunodeficiency virus 1. Briefly: Antiviral activity against wild type HIV-1 3B infected in wild type human C8166 cells. The format is functional, organism-based. Conditions: Human immunodeficiency virus 1, 3B; call rule not given here.
Data set [2] in a line: physchem. Conditions: phosphate buffered saline, pH 7.4.
Data set [3] can be described thus: Selectivity index, ratio of CC50 for human MT4 cells to IC50 for antiviral activity against HIV-2 ROD infected in human MT4 cells. The format is toxicity, cell-based. As to conditions: read-out: Ratio CC50/IC50. The gist of the method:
(§1)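 MT4 cells infected with HIV-1 IIIB or HIV-2 ROD and tested in parallel with stavudine (d4T) as positive control. Antiviral IC50 and cytotoxic CC50 were both determined in MT4 cells. Selectivity index is CC50/IC50.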

Data set [4] has as its system Human immunodeficiency virus 1. The data set can be described thus: Antiviral activity against HIV-1 […] infected in thymidine kinase deficient human C8166 cells. It counts as functional, organism-based, 3B.
Data set [5] can be described thus: Cytotoxicity against human MT4 cells. The format is cell-based. A digest of the protocol: (§2)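 MT4 cells infected with HIV-1 (III_B) or HIV-2 (ROD), run in parallel with stavudine as positive control; antiviral IC50 and cytotoxic CC50 determined, selectivity index derived.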
The test system of data set [6] is Human immunodeficiency virus 2. Briefly: Antiviral activity against HIV-2 ROD infected in human MT4 cells. Conditions: Human immunodeficiency virus 2, ISOLATE ROD.
Data set [7] in a line: Selectivity index, ratio of CC50 for human MT4 cells to IC50 for antiviral activity against HIV-1 IIIB infected in MT4 cells. The format is toxicity, cell-based. As to conditions: read-out: Ratio CC50/IC50. The gist of the method: as §1
Data set [8] deals with Human immunodeficiency virus 1. The data set can be described thus: Antiviral activity against wild type HIV-1 3B infected in human MT4 cells. It counts as functional, organism-based. As to conditions: Human immunodeficiency virus 1, 3B. The gist of the method:
as §2

Data set [9] relates to Human immunodeficiency virus 2. Briefly: Potency index, ratio of stavudine IC50 to test compound IC50 for antiviral activity against HIV-2 ROD infected in human MT4 cells.
Data set [10] can be described thus: Prodrug activation in acetone-d6 and Trizma buffer assessed as carboxypeptidase Y (unknown origin)-mediated (S)-2-((((2S,5R)-5-(5-methyl-2,4-dioxo-3,4-dihydropyrimidin-1(2H)-yl)-2,5-dihydrofuran-2-yl)methoxy)oxidophosphorylamino)propanoate metabolite formation at 5 mg incubated for 7 mins to 2 hrs by 31P NMR analysis. The format is ADME, Homo sapiens. A digest of the protocol:
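Compound dissolved in acetone-d6 with Trizma buffer (pH 7.6), treated with carboxypeptidase Y; ³¹P NMR spectra recorded over time, blank spectrum at 25 °C, conversion of parent diastereoisomer peaks to the intermediate monitored by chemical shift changes.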

The test system of data set [11] is Human immunodeficiency virus 1. Briefly: Potency index, ratio of stavudine IC50 to test compound IC50 for antiviral activity against wild type HIV-1 3B infected in wild type human C8166 cells. The format is functional.
The test system of data set [12] is Human immunodeficiency virus 1. Briefly: Potency index, ratio of stavudine IC50 to test compound IC50 for antiviral activity against HIV-1 3B infected in human MT4 cells. It counts as functional. A digest of the protocol:
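MT4 cells infected with HIV-1 (IIIB) or HIV-2 (ROD). Test compounds were assayed alongside stavudine as the positive control, and antiviral IC50 was determined for each. Cytotoxicity (CC50) and selectivity index were determined in the same screen.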

The nature of data set [13]: Prodrug activation in acetone-d6 and Trizma buffer assessed as carboxypeptidase Y (unknown origin)-mediated 3-(pentafluoro-lambda6-sulfanyl)phenol metabolite formation at 5 mg incubated for 1.25 hrs by 19F NMR analysis. The format is ADME, Homo sapiens.
Where [14] appears, read: Human immunodeficiency virus 1, 3B, C8166, read-out: IC50.

A word on the IC50: it is the midpoint of a concentration-inhibition curve. As usually defined, the solubility (kinetic) is the concentration staying in solution when a stock, usually in DMSO, is diluted into the medium. In general, CC50 refers to the concentration at which the toxic effect on the cells reaches its halfway point. The low end stands for greater toxicity to the cells, the high end for lower toxicity to the cells. Consider `COC(=O)[C@H](C)NP(=O)(OC[C@@H]1C=C[C@H](n2cc(C)c(=O)[nH]c2=O)O1)Oc1cccc(C(F)(F)F)c1` (stereo partly specified), for which the IC50 was 39 nM in data set [1], “Not Active” in [4], 49 nM in [6] and 41 nM in [8]. The molecule further displayed a kinetic solubility at 2 h in [2] above 100 µM. Besides, the selectivity ratio in data set [3] was 1350; in data set [7], 1610. The 50% cytotoxic concentration (CC50) in data set [5] was found to be 66100 nM.
On to `COC(=O)[C@H](C)NP(=O)(OC[C@@H]1C=C[C@H](n2cc(C)c(=O)[nH]c2=O)O1)Oc1cccc(S(F)(F)(F)(F)F)c1` (stereo partly specified), for which the “Ratio IC50” value in data set [9] was above 10; in data set [11] it was 75; in [12], above 10. Also, the concentration for half-maximal inhibition (IC50) came out at 54 nM in data set [1], 335 nM in data set [4] (setting [14]), 36 nM in [6] and 30 nM in data set [8]. The molecule also returned a solubility (kinetic) at 2 h in data set [2] above 100 µM. Further, the values for the selectivity ratio in data set [3] and in data set [7] were 1460 and 1750, respectively. The Drug metabolism result in [10] and in data set [13] was “Metabolite_Detected” each time. This molecule yielded a CC50 in data set [5] of 52600 nM.
For the molecule `Cc1cn([C@H]2C=C[C@@H](CO)O2)c(=O)[nH]c1=O` [STAVUDINE], the concentration for half-maximal inhibition (IC50) was 4060 nM in data set [1], “Not Active” in data set [4], 450 nM in [6] and 400 nM in [8]. Besides, the kinetic solubility at 2 h in [2] is above 100 µM. The selectivity ratio in data set [3] was 695; in data set [7] it was 782. Moreover, the midpoint of cytotoxicity in data set [5], the CC50, lay at 313000 nM.
In turn, `COC(=O)C1=C(C)NC(C)=C(C(=O)OCCN(C)Cc2ccccc2)C1c1cccc([N+](=O)[O-])c1` (stereo unspecified) [NICARDIPINE] showed a solubility (kinetic) at 2 h in [2] of 10 to 30 µM (≈ 4.8 to 14.4 µg/mL).
In the case of `COC(=O)[C@H](C)NP(=O)(OC[C@@H]1C=C[C@H](n2cc(C)c(=O)[nH]c2=O)O1)Oc1ccccc1` (stereo partly specified), the IC50 in [1] was determined as 300 nM; in data set [4] (setting [14]), 320 nM; in data set [6] it was 270 nM; in data set [8], 210 nM. Besides, the selectivity ratio in [3] was found to be 930; in data set [7], 1200. In addition, half-maximal cytotoxicity in data set [5] (CC50) was put at 251000 nM.
As to `COC(=O)[C@H](C)NP(=O)(OC[C@@H]1C=C[C@H](n2cc(C)c(=O)[nH]c2=O)O1)Oc1ccc(C(F)(F)F)cc1` (stereo partly specified), the IC50 in data set [1] was 22 nM; in [4] (setting [14]), 75 nM; in [6] it was 47 nM; in data set [8] it was 37 nM. Moreover, the solubility (kinetic) at 2 h in data set [2] is above 100 µM. Besides, the values for the selectivity ratio in data set [3] and in [7] were 912 and 1160, respectively. Besides, the CC50 in data set [5] came out at 42900 nM. In addition, the “Ratio IC50” value in [11] is 180.
